Experiments:
MCF7 = test: Growth inhibition of MCF7 cells after 48 hrs; assay type: functional; conditions: Homo sapiens, MCF7, 48 h
Method in brief: (§1)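 NCI screening protocol. Cells in high-glucose DMEM with 5% bovine calf serum preincubated 24 h at 37 °C, 5% CO₂, then exposed 48 h to drug, final 10 to 0.3 µM (DMSO below 0.5%). TCA fixation, sulforhodamine B staining, absorbance at 585 nm against a plate fixed on treatment day to give growth inhibition and GI50. At least two experiments in triplicate.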

M21 = test: Growth inhibition of M21 cells after 48 hrs; assay type: functional; conditions: Homo sapiens, M21, 48 h; method in brief: as §1
HT-29 = test: Growth inhibition of HT29 cells after 48 hrs; assay type: functional; conditions: Homo sapiens, HT-29, 48 h; method in brief: as §1
M21 (human) [1] = test: Cell cycle arrest by accumulation at G2/M phase in M21 cells at 3 uM
HT-1080 = test: Cell cycle arrest by accumulation at G2/M phase in HT1080 cells at 10 uM; assay type: functional, Homo sapiens
Method in brief: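 HT 1080 cells incubated with drug (dissolved in DMSO, 0.5% final DMSO in medium; DMSO control). Cells harvested, fixed in ice-cold ethanol, and 5 × 10⁵ cells per sample stained with propidium iodide 50 µg/mL plus RNase A 40 U/mL for 30 min at room temperature. Flow cytometry gave % apoptotic cells and % G0/G1, S and G2/M populations.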

M21 (human) [2] = test: Induction of apoptosis in M21 cells at 25 uM
M21 (human) [3] = test: Cell cycle arrest in M21 cells by accumulation at G0/G1 phase at 25 uM
M21 (human) [4] = test: Cell cycle arrest in M21 cells by accumulation at G2/M phase at 25 uM
M21 (human) [5] = test: Cell cycle arrest by accumulation at G0/G1 phase in M21 cells at 10 uM
M21 (human) [6] = test: Cell cycle arrest by accumulation at G0/G1 phase in M21 cells at 3 uM
M21 (human) [7] = test: Cell cycle arrest by accumulation at S phase in M21 cells at 10 uM
M21 (human) [8] = test: Induction of apoptosis in M21 cells at 10 uM
MDA-MB-231 = test: Alkylation of beta-tubulin in MDA-MB-231 cells at 5 uM by electrophoretic mobility shift assay after 48 hrs; assay type: cell-based; conditions: Homo sapiens
M21 (human) [9] = test: Cell cycle arrest in M21 cells by accumulation at S phase at 25 uM
M21 (human) [10] = test: Cell cycle arrest by accumulation at S phase in M21 cells at 3 uM
M21 (human) [11] = test: Induction of apoptosis in M21 cells at 3 uM
M21 (human) [12] = test: Induction of apoptosis in M21 cells at 1.2 uM
M21 (human) [13] = test: Cell cycle arrest in M21 cells by accumulation at G0/G1 phase at 4 uM
M21 (human) [14] = test: Cell cycle arrest in M21 cells by accumulation at S phase at 1.2 uM
M21 (human) [15] = test: Induction of apoptosis in M21 cells at 4 uM
M21 (human) [16] = test: Cell cycle arrest by accumulation at G2/M phase in M21 cells at 4 uM
M21 (human) [17] = test: Cell cycle arrest in M21 cells by accumulation at G2/M phase at 1.2 uM
M21 (human) [18] = test: Cell cycle arrest in M21 cells by accumulation at S phase at 4 uM
M21 (human) [19] = test: Cell cycle arrest in M21 cells by accumulation at G0/G1 phase at 1.2 uM

Structure (SMILES) | GI50 (MCF7) | GI50 (HT-29) | GI50 (M21) | Activity (M21 (human) [5]) | Activity (M21 (human) [7]) | Activity (M21 (human) [8]) | also measured
COCCCCCc1cccc(NC(=O)NCCCl)c1 | 1000 nM | – | – | 7.52% | 14.37% | 9.02% | Activity (M21 (human) [1]): 40.22%; Activity (HT-1080): 68.57%; Activity (M21 (human) [2]): 8.63%; Activity (M21 (human) [3]): 6.74%; Activity (M21 (human) [4]): 70.84%; Activity (M21 (human) [6]): 31.28%; Activity (MDA-MB-231): 81%; Activity (M21 (human) [9]): 13.79%; Activity (M21 (human) [10]): 19.98%; Activity (M21 (human) [11]): 8.5%
CCCCCCCc1cccc(NC(=O)NCCCl)c1 | 2000 nM | 1000 nM | 1000 nM | – | – | – | –
CCCCCCc1cccc(NC(=O)NCCCl)c1 | 1000 nM | 1000 nM | 1000 nM | – | – | – | –
CCCCCc1cccc(NC(=O)NCCCl)c1 | 1000 nM | – | – | 7.85% | 13.28% | 8.59% | Activity (M21 (human) [1]): 60.78%; Activity (HT-1080): 68.06%; Activity (M21 (human) [2]): 7.84%; Activity (M21 (human) [3]): 8.75%; Activity (M21 (human) [4]): 68.48%; Activity (M21 (human) [6]): 15.06%; Activity (MDA-MB-231): 90%; Activity (M21 (human) [9]): 15.23%; Activity (M21 (human) [10]): 17.75%; Activity (M21 (human) [11]): 6.16%
COCCCCc1cccc(NC(=O)NCCCl)c1 | 3000 nM | 1000 nM | 2000 nM | – | – | – | –
O=C(NCCCl)Nc1cccc(CCCCCO)c1 | – | – | – | 5.9% | 12.11% | 10.71% | Activity (M21 (human) [12]): 7.58%; Activity (M21 (human) [13]): 7.57%; Activity (M21 (human) [14]): 16.65%; Activity (M21 (human) [15]): 9.83%; Activity (M21 (human) [16]): 70.24%; Activity (M21 (human) [17]): 21.82%; Activity (M21 (human) [18]): 12.12%; Activity (M21 (human) [19]): 54.35%

Continued, in another order:

GI50 (MCF7) | GI50 (HT-29) | Structure (SMILES) | GI50 (M21) | Activity (M21 (human) [5]) | Activity (M21 (human) [7]) | Activity (M21 (human) [8]) | also measured
> 10000 nM | > 10000 nM | COc1cccc(NC(=O)NCCCl)c1 | > 10000 nM | – | – | – | –
14000 nM | 4000 nM | COCCc1cccc(NC(=O)NCCCl)c1 | 6000 nM | – | – | – | –
> 10000 nM | 4000 nM | COCCCc1cccc(NC(=O)NCCCl)c1 | 5000 nM | – | – | – | –
> 10000 nM | > 10000 nM | COCc1cccc(NC(=O)NCCCl)c1 | > 10000 nM | – | – | – | –
